Bioassay records: PubChem BioAssay, several laboratories
Jurkat NFkB inh: lowers PMA/ionomycin-induced NF-kB signal in Jurkat cells | PMA/ionomycin-induced NF-kB luciferase reporter, luminescence | inhibition, % at 4 µM | 330,000 tested, 0.53% active | AID 435003; in the data active means inhibition above about 50%
FGF22 binding: binders of recombinant human FGF22 by thermal shift. SYPRO orange fluorescence; percent of sucrose octasulfate shift, DMSO zero. activity (Tm shift, normalised), % at 9.99 µM. Q9HCT0. 340,000 tested, 1.5% active;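 active means mean Tm shift, scaled 0 neutral to 100 positive control, at about 1.3% or above, every replicate too, limit read from the data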
NR2E3 ag-1: activates human photoreceptor nuclear receptor NR2E3; inhibition of corepressor binding, % at 4.78 µM; 320,000 tested, 0.12% active; Q9Y5X4; GST-NR2E3/biotin-RetCOR TR-FRET, 1536-well;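 active means percent inhibition above the cutoff of mean plus 3 SD of all tested compounds, set per screening campaign, cut at about 20% in these data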;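 further: 0% = DMSO wells and 100% = biotin wells as full block of FRET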
Target sequence (Q9Y5X4 whole entry, looked up): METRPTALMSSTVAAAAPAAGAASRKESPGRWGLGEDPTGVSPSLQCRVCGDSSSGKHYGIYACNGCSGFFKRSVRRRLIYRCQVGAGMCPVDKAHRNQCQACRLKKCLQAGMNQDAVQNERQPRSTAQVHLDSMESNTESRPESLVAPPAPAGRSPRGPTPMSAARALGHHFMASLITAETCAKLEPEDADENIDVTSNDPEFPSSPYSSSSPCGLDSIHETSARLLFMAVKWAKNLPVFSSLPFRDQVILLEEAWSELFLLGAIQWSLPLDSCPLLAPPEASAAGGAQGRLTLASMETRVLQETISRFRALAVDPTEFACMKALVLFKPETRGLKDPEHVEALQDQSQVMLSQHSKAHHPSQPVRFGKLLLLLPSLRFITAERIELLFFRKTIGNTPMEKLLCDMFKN
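Assay system: NR2E3–RetCOR corepressor complex. Quantity: 1.35 nM GST-NR2E3. Buffer or medium: pH 7.5 Tris-based buffer. Reagent: biotinylated RetCOR corepressor at 7 nM final. Schedule: 5 h at 4 °C. Detection: TR-FRET, emission read at 617 and 671 nm. Replicates: one well per compound, singlicate testing.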
NR2E3 ag-2: human photoreceptor-specific nuclear receptor agonism; Q9Y5X4; CHO-S Gal4-NCOR/VP16-NR2E3 two-hybrid, luciferase; inhibition of corepressor binding, % at 3.98 µM; 360,000 tested, 0.35% active;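 active means inhibition above the mean of all tested compounds plus 3 SD, cut at about 70% in these data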;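 further: 0% = DMSO with NR2E3 transfected cells and 100% = cells lacking NR2E3 construct; higher means lower luciferase signal from less NR2E3 corepressor binding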
697 NFkB inh: lowers PMA/ionomycin-induced NF-kB signal in 697 B cells. 697 B-cell NF-kB luciferase reporter, 16 h. inhibition, % at 4 µM. 330,000 tested, 0.33% active. AID 435022; in the data active means inhibition above about 35%
miR-122 sensor: blocks miR-122 activity in Huh7 sensor cells. Huh7 miR-122 Renilla luciferase sensor, 48 h; neutral wells = 0, positive control = 100. activation (reporter increase), % at 12.5 µM. 340,000 tested, 0.3% active. AID 602342;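 active means mean replicate activation score at least 90 and every replicate individually at or above 90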;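 further: higher luciferase means less miR-122 activity so hits act as miR-122 inhibitors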
* marks the source's active call; other numbers are inactive results; x = not tested or not shown; [ ] = another dose, or the depositor's remark. An excerpt weighted towards active compounds, which were near 2.2% of everything screened.

SMILES	Jurkat NFkB inh	FGF22 binding	NR2E3 ag-1	NR2E3 ag-2	697 NFkB inh	miR-122 sensor
O=C(COC(=O)c1cccnc1Cl)c1ccc(F)cc1	-11.0	42.9*	-3.7	-4.7	-30.6	-8.3
O=S(Cc1ccccc1)CC(O)(c1ccc(Cl)cc1)c1ccc(Cl)cc1 (configuration not stated)	8.9	x	0.8	-5.9	-10.3	138.6*
COC(=O)CNC(=O)COC(=O)/C=C/c1ccc2ccccc2n1	5.9	43.1*	-1.6	13.9	4.5	x
c1ccc(-n2cc(CN3CCCC3)c(-c3ccc4c(c3)OCO4)n2)cc1	3.8	43.2*	0.4	1.8	-1.1	-2.3
COc1ccc(-n2ncc3c(SCC(=O)OC(C)C)ncnc32)cc1	x	-0.1	x	-8.5	x	-10.8
CC1=NN(c2cccc(C(=O)O)c2)C(=O)/C1=C\C=C/c1ccccc1	43.3	43.3*	x	-4.2	-132.9	7.8
CCCN(C)C[C@@H]1Oc2ncc(C#Cc3ccc(OC)cc3)cc2C(=O)N([C@@H](C)CO)C[C@@H]1C	x	-0.2	x	x	x	-5.2[16.7 µM]
CCn1cc(CN2CCc3c([nH]c4ccccc34)C2c2cccc(OC)c2OC)c(C)n1 (configuration not stated)	11.5	43.8*	4.1	-26.5	15.1	2.2
COc1ccc(NC(=O)Nc2ccc3c(c2)CC(=O)N([C@@H](C)CO)C[C@H](C)[C@@H](CN(C)C(=O)NC2CCCCC2)O3)cc1	x	0.0	x	x	x	-1.4[16.7 µM]
Cc1cccc(NC(=O)CN2C(=O)S/C(=C\c3ccc(O)c([N+](=O)[O-])c3)C2=O)c1	3.0	43.8*	5.8	-17.3	19.0	-12.5
CN1C[C@@H](O)COC[C@@H]2O[C@@H](CC(=O)N3CCN(c4ccccc4)CC3)CC[C@H]21	x	-0.2	x	x	x	2.7[16.7 µM]
C[C@@H]1CN([C@@H](C)CO)C(=O)c2cc(NC(=O)C3CCCCC3)ccc2O[C@@H](C)CCCCO[C@H]1CN(C)C(=O)c1ccccc1	x	28.8*	x	x	x	-9.4[16.7 µM]
Cc1cccc(-n2ncc3c2CCCC3NC(=O)Cn2cccn2)c1C (configuration not stated)	-3.3	0.1	2.5	3.8	4.7	4.2
COc1cc(OC)c(NC2c3ccccc3C(=O)N2c2cc(C)ccn2)cc1Cl (configuration not stated)	-16.8	3.4*	1.1	-46.7	-6.1	1.0
Cc1ccc(N2CC(O)=C(c3nc4ccccc4c(=O)[nH]3)C2=N)cc1C	18.1	43.0*	0.1	27.7	4.9	-7.7
COc1ccc2c3c([nH]c2c1)[C@@H](CO)N(C)CC31CCN(C(=O)C2CC2)CC1	x	-0.2	x	x	x	x
COc1ccc(CNc2ncnc3cc(Cl)ccc23)cc1OC	x	43.3*	x	18.8	x	x
C[C@H]1CCCCO[C@H](CN(C)C(=O)Nc2ccc(F)cc2)[C@@H](C)CN([C@@H](C)CO)C(=O)c2cc(NC(=O)Nc3ccc(C(F)(F)F)cc3)ccc2O1	x	1.6*	x	x	x	-10.3[16.7 µM]
Cc1ncc(CO)c(/C=N/NC(=O)c2ccc(O)cc2)c1O	1.3	x	-5.3	-2.1	1.8	-5.9
CO[C@@H]1CN(C)C(=O)c2ccc(NC(=O)Nc3ccccc3F)cc2OC[C@H](C)N(C(C)=O)C[C@@H]1C	x	0.1	x	x	x	-11.4[16.7 µM]
Cc1ccc(N(CC(=O)NC(C)(C)C)C(=O)CNC(=O)c2cccs2)c(C)c1	-3.6	43.1*	2.2	1.1	-7.8	x
O=C1c2ccccc2/C(=C\c2ccc(Br)nc2)N1c1ccccc1	x	43.0*	x	x	x	x
CCOc1cc(/C=C2\SC(=N)N(c3nonc3N)C2=O)ccc1OCCN1CCOCC1	2.9	1.5*	2.7	-10.2	3.5	x
CC(=O)c1ccc(N2CCN(C(=O)CCCn3c(=O)[nH]c4ccccc4c3=O)CC2)cc1	10.3	43.2*	2.4	-18.7	12.4	x
CCN(C[C@@H]1[C@@H](c2ccc(C3=CCCC3)cc2)[C@@H](CO)N1C(C)=O)C(C)=O	x	x	x	x	x	7.1[16.7 µM]
COc1ccc(S(=O)(=O)N(C)C[C@H]2Oc3ccc(NC(=O)Nc4ccc(C(F)(F)F)cc4)cc3C(=O)N([C@@H](C)CO)C[C@H]2C)cc1	x	0.0	x	x	x	110.8*[16.7 µM]
Cc1ncc(CO)c(/C=N/NC(=S)Nc2cccc(Cl)c2)c1O	-6.4	x	-2.1	-30.5	5.0	x
COCCNC(=O)C[C@@H]1C[C@H]2c3cc(NS(=O)(=O)c4ccc(F)cc4)ccc3O[C@H]2[C@H](CO)O1	x	0.1	x	x	x	10.8[16.7 µM]
